For data set [1], the target named is T1, Prostacyclin receptor (Homo sapiens, UniProt P43119). The experiment in a line: Displacement of [3H]iloprost from IP receptor in human platelet membrane. The class given is cell membranes. Summed up: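 Filter binding with 0.01 μM [3H]-iloprost and 50 μg human platelet membranes. Incubated 1 h at room temperature in 20 mM Hepes, 5 mM MgCl2, pH 7.4, with or without compound. Compound serially diluted in DMSO, final DMSO 1–10%. Filtered, washed twice with PBS, counted by scintillation.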
For orientation: In a radioligand displacement assay an active substance lowers the binding of a labelled ligand.

The target in data set [2] is T1, Prostacyclin receptor. The experiment in a line: Antagonist activity at human IP receptor in HEL 92.1.7 cells assessed as inhibition of iloprost-induced cAMP production. The class given is functional, cell-based. Summed up: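 HEL 92.1.7 cells cultured in RPMI with 10% FBS, 10 mM Hepes, 1 mM sodium pyruvate, penicillin/streptomycin. 5000 cells preincubated 15 min at 37 °C with compound in 5 mM Hepes, 0.05% BSA buffer. Stimulated with 0.01 μM iloprost for 15 min at 37 °C. cAMP read by LANCE TR-FRET kit. Data normalized to max/min controls; IC50 from curve fit.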
For orientation: Cyclic AMP is a second messenger, typically raised through Gs and lowered through Gi signalling.

The target of a further data set is Cytochrome P450 2C19 (Homo sapiens, UniProt P33261). The experiment in a line: Inhibition of CYP2C19. In kind it is ADME.
Data set [3] can be described thus: Apparent permeability across Caco-2 cells. The conditions noted are these: human. The class given is ADME, cell-based. On the technique in general: Caco-2 monolayers are a common model of the intestinal barrier.
The next data set addresses hERG (KCNH2) (Homo sapiens, UniProt Q12809). The experiment in a line: Inhibition of hERG at 20 uM by rubidium efflux assay. In kind it is toxicity.
Data set [4] addresses Prostaglandin E2 receptor EP4 subtype (Homo sapiens, UniProt P35408). The data set is described as follows: Inhibition of human recombinant EP4 receptor expressed in 293EBNA cells. In kind it is cell-based.
The target in data set [5] is Prostaglandin E2 receptor EP2 subtype (Homo sapiens, UniProt P43116). The experiment in a line: Inhibition of human recombinant EP2 receptor expressed in 293EBNA cells. The class given is cell-based.
A further data set concerns the target Cytochrome P450 2C9 (Homo sapiens, UniProt P11712). The experiment in a line: Inhibition of CYP2C9. The class given is ADME.
Data set [6] in a line: Metabolic stability in human liver microsomes after 30 mins. In kind it is ADME, Microsome. The conditions noted are these: read-out: Stability. Summed up: (§1)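 Human or rat liver microsomes, […], incubated 30 min with compound; percent parent remaining.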
Data set [7] can be described thus: Metabolic stability in rat liver microsome after 30 mins. The note with it: liver microsomes, read-out: Stability. The class given is ADME. Summed up: as §1
The target of another data set is Cytochrome P450 3A4 (Homo sapiens, UniProt P08684). The data set is described as follows: Inhibition of CYP3A4. The class given is ADME.
Another data set concerns the target Cytochrome P450 2D6 (Homo sapiens, UniProt P10635). The experiment in a line: Inhibition of CYP2D6. The class given is ADME.
For another data set, the target named is T2, Cytochrome P450 1A2 (Homo sapiens, UniProt P05177).
T2 sequence (P05177 whole entry): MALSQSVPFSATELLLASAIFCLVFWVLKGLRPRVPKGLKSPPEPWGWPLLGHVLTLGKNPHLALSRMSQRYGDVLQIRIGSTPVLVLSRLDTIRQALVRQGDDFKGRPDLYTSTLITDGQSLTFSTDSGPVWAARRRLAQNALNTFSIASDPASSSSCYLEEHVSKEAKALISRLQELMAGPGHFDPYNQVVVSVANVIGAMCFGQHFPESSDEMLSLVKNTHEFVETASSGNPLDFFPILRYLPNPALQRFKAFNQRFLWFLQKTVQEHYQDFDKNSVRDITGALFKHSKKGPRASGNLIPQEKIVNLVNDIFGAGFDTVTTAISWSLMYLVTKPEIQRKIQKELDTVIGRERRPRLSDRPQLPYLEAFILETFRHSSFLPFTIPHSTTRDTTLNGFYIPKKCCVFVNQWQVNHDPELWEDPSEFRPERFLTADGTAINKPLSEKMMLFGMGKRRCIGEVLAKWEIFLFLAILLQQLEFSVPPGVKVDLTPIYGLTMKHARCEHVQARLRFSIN
The data set is described as follows: Inhibition of CYP1A2. In kind it is ADME.

Structures are written as SMILES.

17 molecules from ChEMBL document CHEMBL1148848, “Discovery and preliminary evaluation of 5-(4-phenylbenzyl)oxazole-4-carboxamides as prostacyclin receptor antagonists” (Bioorg Med Chem Lett, 2007) can be followed below.

A word on the IC50: it is the concentration needed to halve the response being measured. The term Papp denotes the rate of passage across a membrane or cell layer, normalised by area and donor concentration. A word on the inhibition: it is how much of the control response was suppressed. High values mean a strong effect, low ones a weak effect.

T1 sequence (P43119 whole entry): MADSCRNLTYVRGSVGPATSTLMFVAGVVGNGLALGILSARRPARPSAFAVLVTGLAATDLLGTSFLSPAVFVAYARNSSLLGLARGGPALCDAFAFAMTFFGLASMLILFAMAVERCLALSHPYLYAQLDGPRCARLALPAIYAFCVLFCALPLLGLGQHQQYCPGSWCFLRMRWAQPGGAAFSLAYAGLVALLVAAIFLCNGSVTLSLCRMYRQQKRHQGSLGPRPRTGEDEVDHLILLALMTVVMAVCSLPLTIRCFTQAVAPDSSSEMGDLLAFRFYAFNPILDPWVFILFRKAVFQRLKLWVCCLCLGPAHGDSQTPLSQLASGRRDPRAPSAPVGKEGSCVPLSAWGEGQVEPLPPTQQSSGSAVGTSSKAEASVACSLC
Chain of Prostaglandin E2 receptor EP4 subtype (P35408 whole entry): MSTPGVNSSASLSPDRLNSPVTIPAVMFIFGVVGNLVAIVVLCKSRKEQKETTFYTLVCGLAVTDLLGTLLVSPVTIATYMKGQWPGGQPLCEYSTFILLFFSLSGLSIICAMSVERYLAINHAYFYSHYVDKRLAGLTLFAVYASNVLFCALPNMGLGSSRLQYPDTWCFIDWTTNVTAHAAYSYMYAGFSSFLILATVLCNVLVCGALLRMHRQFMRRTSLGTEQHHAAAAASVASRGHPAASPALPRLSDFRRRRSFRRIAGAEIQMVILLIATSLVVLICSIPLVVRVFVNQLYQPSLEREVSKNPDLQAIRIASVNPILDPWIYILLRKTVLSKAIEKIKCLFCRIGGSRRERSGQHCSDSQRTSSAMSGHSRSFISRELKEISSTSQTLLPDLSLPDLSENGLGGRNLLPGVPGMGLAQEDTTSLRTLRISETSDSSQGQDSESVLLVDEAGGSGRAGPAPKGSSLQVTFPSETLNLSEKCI
Chain of hERG (KCNH2) (Q12809 whole entry): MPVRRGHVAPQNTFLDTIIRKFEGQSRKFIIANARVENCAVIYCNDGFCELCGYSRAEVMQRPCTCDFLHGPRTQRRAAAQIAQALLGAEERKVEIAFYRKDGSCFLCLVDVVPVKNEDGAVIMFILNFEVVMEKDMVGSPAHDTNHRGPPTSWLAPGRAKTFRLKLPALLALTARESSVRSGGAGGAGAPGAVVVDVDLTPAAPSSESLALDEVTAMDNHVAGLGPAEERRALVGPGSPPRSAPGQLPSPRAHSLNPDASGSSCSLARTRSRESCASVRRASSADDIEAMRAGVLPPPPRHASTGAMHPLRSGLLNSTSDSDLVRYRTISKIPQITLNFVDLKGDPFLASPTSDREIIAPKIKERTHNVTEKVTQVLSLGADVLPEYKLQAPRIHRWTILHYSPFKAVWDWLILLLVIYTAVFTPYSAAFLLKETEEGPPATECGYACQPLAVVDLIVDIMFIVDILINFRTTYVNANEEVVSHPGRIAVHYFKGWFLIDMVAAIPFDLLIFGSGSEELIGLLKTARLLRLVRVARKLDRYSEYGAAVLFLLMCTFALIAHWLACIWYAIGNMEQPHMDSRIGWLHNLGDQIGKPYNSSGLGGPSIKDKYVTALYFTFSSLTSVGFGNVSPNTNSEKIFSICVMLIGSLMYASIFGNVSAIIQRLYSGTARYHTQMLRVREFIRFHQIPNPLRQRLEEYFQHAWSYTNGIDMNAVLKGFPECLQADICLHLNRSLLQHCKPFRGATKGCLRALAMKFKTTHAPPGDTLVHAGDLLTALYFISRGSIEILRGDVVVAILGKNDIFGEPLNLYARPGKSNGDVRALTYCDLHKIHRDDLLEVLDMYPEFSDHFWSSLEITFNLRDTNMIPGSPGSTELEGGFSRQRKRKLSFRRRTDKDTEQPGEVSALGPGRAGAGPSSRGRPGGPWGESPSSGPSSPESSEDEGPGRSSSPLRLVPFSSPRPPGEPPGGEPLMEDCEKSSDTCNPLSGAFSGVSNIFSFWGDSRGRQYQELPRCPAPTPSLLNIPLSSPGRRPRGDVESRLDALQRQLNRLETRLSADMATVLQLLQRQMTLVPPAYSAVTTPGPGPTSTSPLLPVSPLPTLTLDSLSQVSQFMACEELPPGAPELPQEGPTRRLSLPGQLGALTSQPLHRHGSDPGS
Chain of Cytochrome P450 2C9 (P11712 whole entry): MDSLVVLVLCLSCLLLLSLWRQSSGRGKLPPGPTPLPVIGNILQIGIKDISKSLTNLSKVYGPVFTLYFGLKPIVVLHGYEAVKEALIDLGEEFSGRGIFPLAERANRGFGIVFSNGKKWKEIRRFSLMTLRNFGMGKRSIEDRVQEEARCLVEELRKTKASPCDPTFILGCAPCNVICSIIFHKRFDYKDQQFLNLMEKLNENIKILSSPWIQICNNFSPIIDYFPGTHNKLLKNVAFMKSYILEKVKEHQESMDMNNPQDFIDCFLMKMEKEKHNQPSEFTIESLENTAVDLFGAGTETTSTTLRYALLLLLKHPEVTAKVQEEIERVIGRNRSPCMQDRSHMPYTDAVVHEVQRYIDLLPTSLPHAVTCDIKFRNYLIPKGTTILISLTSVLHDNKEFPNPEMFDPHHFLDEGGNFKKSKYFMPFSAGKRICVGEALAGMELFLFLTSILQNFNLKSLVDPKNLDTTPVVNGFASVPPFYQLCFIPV
Chain of Prostaglandin E2 receptor EP2 subtype (P43116 whole entry): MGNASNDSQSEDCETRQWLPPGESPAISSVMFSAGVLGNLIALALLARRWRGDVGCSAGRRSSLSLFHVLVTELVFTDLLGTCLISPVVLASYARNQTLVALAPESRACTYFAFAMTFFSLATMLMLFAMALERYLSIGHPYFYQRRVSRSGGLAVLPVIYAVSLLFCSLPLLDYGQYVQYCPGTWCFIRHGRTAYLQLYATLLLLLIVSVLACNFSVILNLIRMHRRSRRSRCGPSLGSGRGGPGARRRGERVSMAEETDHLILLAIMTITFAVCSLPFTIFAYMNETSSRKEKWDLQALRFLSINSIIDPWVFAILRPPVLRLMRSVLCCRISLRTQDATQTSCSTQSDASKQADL
Chain of Cytochrome P450 2C19 (P33261 whole entry): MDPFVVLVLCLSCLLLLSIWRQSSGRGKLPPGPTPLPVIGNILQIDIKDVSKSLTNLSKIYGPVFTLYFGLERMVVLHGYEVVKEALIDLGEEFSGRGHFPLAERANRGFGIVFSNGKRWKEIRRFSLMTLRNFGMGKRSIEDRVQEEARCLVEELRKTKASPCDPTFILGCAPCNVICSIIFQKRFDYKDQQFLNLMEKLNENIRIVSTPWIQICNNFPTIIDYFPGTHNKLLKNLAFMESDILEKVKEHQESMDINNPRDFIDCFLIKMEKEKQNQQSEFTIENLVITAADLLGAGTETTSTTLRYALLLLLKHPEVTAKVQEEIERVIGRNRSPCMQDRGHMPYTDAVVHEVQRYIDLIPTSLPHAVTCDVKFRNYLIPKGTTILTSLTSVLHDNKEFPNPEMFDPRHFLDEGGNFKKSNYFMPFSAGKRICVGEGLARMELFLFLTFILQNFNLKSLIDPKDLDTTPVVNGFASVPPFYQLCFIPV
Chain of Cytochrome P450 2D6 (P10635 whole entry): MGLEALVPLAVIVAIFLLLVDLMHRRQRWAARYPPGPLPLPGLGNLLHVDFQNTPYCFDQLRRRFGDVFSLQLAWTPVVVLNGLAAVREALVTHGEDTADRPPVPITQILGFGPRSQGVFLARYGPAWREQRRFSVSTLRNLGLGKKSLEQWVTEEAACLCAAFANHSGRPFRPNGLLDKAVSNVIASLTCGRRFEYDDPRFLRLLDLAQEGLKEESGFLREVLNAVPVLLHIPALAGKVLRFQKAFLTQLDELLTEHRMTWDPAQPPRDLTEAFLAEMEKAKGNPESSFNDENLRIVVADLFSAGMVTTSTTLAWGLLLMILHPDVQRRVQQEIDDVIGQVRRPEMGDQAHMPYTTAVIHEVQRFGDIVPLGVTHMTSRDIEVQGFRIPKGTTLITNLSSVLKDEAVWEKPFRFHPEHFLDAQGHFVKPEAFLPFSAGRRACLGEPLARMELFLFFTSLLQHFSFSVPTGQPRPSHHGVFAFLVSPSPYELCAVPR
Chain of Cytochrome P450 3A4 (P08684 whole entry): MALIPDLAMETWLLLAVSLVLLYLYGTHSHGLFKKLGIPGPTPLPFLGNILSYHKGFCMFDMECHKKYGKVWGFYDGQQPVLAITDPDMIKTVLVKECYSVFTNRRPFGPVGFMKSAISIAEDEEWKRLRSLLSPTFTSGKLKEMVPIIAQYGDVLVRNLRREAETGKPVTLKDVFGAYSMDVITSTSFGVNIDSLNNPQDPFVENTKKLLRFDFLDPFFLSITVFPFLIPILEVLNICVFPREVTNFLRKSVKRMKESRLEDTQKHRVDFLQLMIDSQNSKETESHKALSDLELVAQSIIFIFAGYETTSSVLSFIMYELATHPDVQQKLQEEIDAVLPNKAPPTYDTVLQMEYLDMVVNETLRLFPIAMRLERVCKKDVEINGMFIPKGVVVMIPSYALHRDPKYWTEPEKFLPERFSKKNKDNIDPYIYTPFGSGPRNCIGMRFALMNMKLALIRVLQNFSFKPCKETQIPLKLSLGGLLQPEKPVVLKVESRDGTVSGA

Regarding `CC(=O)Nc1cccc(-c2ccc(Cc3ocnc3C(=O)NCCc3ccncc3)cc2)c1`, the IC50 on Prostacyclin receptor [1] was 4.71 µM; at Prostacyclin receptor [2], 0.476 µM.
For `CC(=O)Nc1cccc(-c2ccc(Cc3ocnc3C(=O)NCCc3ccccc3)cc2)c1`, in that order: 0.721 µM and 0.138 µM.
On the same counts, the results for `CC(=O)Nc1cccc(-c2ccc(Cc3ocnc3C(=O)NCCc3cccnc3)cc2)c1` are 4.95 µM and 0.741 µM.
In the case of `CC(=O)Nc1cccc(-c2ccc(Cc3ocnc3C(=O)N[C@H](Cc3ccccc3)C(=O)O)cc2)c1`, the IC50 amounted to 4.2 µM at Prostacyclin receptor [1] and 0.831 µM at Prostacyclin receptor [2].
For the molecule `CC(=O)Nc1cccc(-c2ccc(Cc3ocnc3C(=O)NCC(C)c3ccccc3)cc2)c1` (racemic), the IC50 at Prostacyclin receptor [1] was determined as 0.077 µM.
As to `CC(=O)Nc1cccc(-c2ccc(Cc3ocnc3C(=O)N[C@@H](Cc3ccccc3)C(=O)O)cc2)c1`, the IC50 was over 20 µM against Cytochrome P450 2C19; 24 µM in data set [4]; 32 µM in [5]; 5.1 µM against Cytochrome P450 2C9; 0.476 µM on Prostacyclin receptor [1]; 0.016 µM at Prostacyclin receptor [2]. Further, the IC50 on Cytochrome P450 3A4, at Cytochrome P450 2D6 and against Cytochrome P450 1A2 was over 20 µM throughout. Further, the Papp in data set [3] turned out to be 5.5 ×10⁻⁶ cm/s. The molecule further gave an inhibition at 20 µM against hERG (KCNH2) of 5%. For the same molecule, the remaining at 0.5 h in data set [6] came to 100%; in data set [7], 91%.
As for `CC(=O)Nc1cccc(-c2ccc(Cc3ocnc3C(=O)NC(C)c3ccccc3)cc2)c1` (racemic), the IC50 was 1.23 µM at Prostacyclin receptor [1] and 0.278 µM on Prostacyclin receptor [2].
For `CC(=O)Nc1cccc(-c2ccc(Cc3ocnc3C(=O)N(C)C)cc2)c1`, in that order: 12.4 µM and 3.58 µM.
For the molecule `CC(=O)Nc1cccc(-c2ccc(Cc3ocnc3C(=O)N(C)CCc3ccccc3)cc2)c1`, the IC50 at Prostacyclin receptor [1] stood at 7.16 µM; on Prostacyclin receptor [2], 2.13 µM.
For the molecule `CC(=O)Nc1cccc(-c2ccc(Cc3ocnc3C(=O)NC[C@H](C)c3ccccc3)cc2)c1`, the IC50 was 0.053 µM at Prostacyclin receptor [1] and 0.051 µM at Prostacyclin receptor [2]. Moreover, the remaining at 0.5 h was determined as 12% in [6] and 11% in [7].
Turning to `CC(=O)Nc1cccc(-c2ccc(Cc3ocnc3C(=O)N[C@H]3C[C@@H]3c3ccccc3)cc2)c1`, the IC50 on Prostacyclin receptor [1] amounted to 0.331 µM; at Prostacyclin receptor [2], 0.358 µM.
Take `CC(=O)Nc1cccc(-c2ccc(Cc3ocnc3C(=O)NCc3ccccc3)cc2)c1`: the concentration for half-maximal inhibition (IC50) at Prostacyclin receptor [1] stood at 0.561 µM; at Prostacyclin receptor [2], 0.066 µM. The remaining at 0.5 h in data set [6] was 63%; in data set [7], 33%.
Take `CC(=O)Nc1cccc(-c2ccc(Cc3ocnc3C(=O)NCCc3ccccn3)cc2)c1`: the 50% inhibitory concentration (IC50) on Prostacyclin receptor [1] was determined as 7.6 µM; at Prostacyclin receptor [2] it was 1.01 µM.
On to `CC(=O)Nc1cccc(-c2ccc(Cc3ocnc3C(=O)Nc3ccccc3)cc2)c1`, for which the IC50 amounted to 3.48 µM at Prostacyclin receptor [1] and 0.828 µM on Prostacyclin receptor [2].
On the same counts, the results for `CC(=O)Nc1cccc(-c2ccc(Cc3ocnc3C(=O)NCCN(C)C)cc2)c1` are 34.1 µM and 3.31 µM.
With `CC(=O)Nc1cccc(-c2ccc(Cc3ocnc3C(=O)NC[C@@H](C)c3ccccc3)cc2)c1`, the IC50 worked out at 0.916 µM at Prostacyclin receptor [1] and 0.296 µM on Prostacyclin receptor [2].
For `CNC(=O)c1ncoc1Cc1ccc(-c2cccc(NC(C)=O)c2)cc1`, in that order: 12.2 µM and 3.31 µM.
